A short description of assay [1]: Antiproliferative activity against human 786-0 cells assessed as inhibition of cell viability after 48 hrs by MTT reduction assay. The settings on record: 786-0, 48 h. It is filed as functional, cell-based. The method in brief: (§1)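 Cells grown in RPMI-1640 or EMEM with 10% FBS at 37 °C under 5% CO2. Seeded at 1 × 10^4 cells/well for 12 h, then exposed to a range of compound concentrations for 48 h. Viability read by MTT reduction. 5-Fluorouracil was the positive control. Each assay was repeated three times, and IC50 reported as mean ± SD.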
(In general: Tetrazolium assays rely on reduction of a dye to a coloured formazan, in cell work by metabolically active cells.)

A short description of assay [2]: Antiproliferative activity against human A375-S2 cells assessed as inhibition of cell viability after 48 hrs by MTT reduction assay. It is filed as functional, cell-based. The conditions noted are these: A375-S2, 48 h. The method in brief: as §1
Assay [3] can be described thus: Antiproliferative activity against human A498 cells assessed as inhibition of cell viability after 48 hrs by MTT reduction assay. The settings on record: A498, 48 h. The class given is functional, cell-based. The method in brief:
as §1

Assay [4] in a line: Antiproliferative activity against human 22Rv1 cells assessed as inhibition of cell viability after 48 hrs by MTT reduction assay. It is filed as functional, cell-based, CWR22R. The settings on record: 22Rv1, 48 h. The method in brief:
as §1

The nature of assay [5]: Antiproliferative activity against human C4-2B cells assessed as inhibition of cell viability after 48 hrs by MTT reduction assay. It is filed as functional, cell-based. The settings on record: LNCaP C4-2B. The method in brief: as §1
Assay [6] is described as follows: Antiproliferative activity against human ACHN cells assessed as inhibition of cell viability after 48 hrs by MTT reduction assay. The class given is functional, cell-based. The method in brief:
as §1

Assay [7] is described as follows: Antiinflammatory activity in mouse RAW264.7 cells assessed as inhibition of LPS-induced nitric oxide production after 24 hrs by Griess assay. The class given is functional, cell-based. The settings on record: RAW264.7, 24 h. The method in brief: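 RAW 264.7 macrophages seeded at 1 × 10^6 cells/well, then incubated 24 h at 37 °C with LPS (1 μg/mL), with or without test compounds. NO measured by Griess reagent (0.1% N-(1-naphthyl)ethylenediamine plus 1% sulfanilamide in 5% H3PO4), absorbance at 540 nm. NO concentration and inhibition rate calculated from a standard curve. Hydrocortisone served as positive control.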
(The Griess reaction detects nitrite, a stable product of nitric oxide.)

Each structure is given as a SMILES string. Bounds are passed on as bounds.

As to `CC(=O)O[C@H]1C[C@@](O)([C@H](C)[C@H]2CC(C)=C(C)C(=O)O2)[C@@]2(C)CC[C@H]3[C@@H](C[C@H]4O[C@]45CC=CC(=O)[C@]35C)[C@@]12O`, the IC50 in assay [1] amounted to 0.52 µM; in assay [2] it was 3.85 µM; in assay [3], 0.53 µM; in assay [4] it was 2.38 µM; in assay [5], 0.27 µM; in assay [6], 0.4 µM. In assay [7], the IC50 amounted to 3.42 µM.
Take `CC(=O)O[C@H]1[C@@H]2O[C@]2([C@H](C)[C@H]2CC(C)=C(C)C(=O)O2)[C@@]2(C)CC[C@H]3[C@@H](C[C@@H](O)[C@@]4(Cl)CC=CC(=O)[C@]34C)[C@@]12O`: the IC50 in assay [1] came out at 0.69 µM; in assay [2] it was 5 µM; in assay [3], 0.52 µM; in assay [4], 2.28 µM; in assay [5], 1.07 µM; in assay [6], 0.78 µM. Also, in assay [7], the IC50 came out at 1.42 µM.
In the case of `CC(=O)O[C@H]1C[C@@](O)([C@H](C)[C@H]2CC(C)=C(C)C(=O)O2)[C@@]2(C)CC[C@H]3[C@@H](C[C@@H](O)[C@@]4(O)CC=CC(=O)[C@]34C)[C@@]12O`, the IC50 in assay [1], in assay [2], in assay [3], in assay [4], in assay [5] and in assay [6] was more than 10 µM throughout. For the same compound, in assay [7], the IC50 was more than 100 µM.
`CC(=O)O[C@H]1C=C([C@H](C)[C@H]2CC(C)=C(C)C(=O)O2)[C@@]2(C)CC[C@H]3[C@@H](C[C@@H](O)[C@@]4(Cl)CC=CC(=O)[C@]34C)[C@]12O`: the IC50 is 0.42 µM in assay [1]; 3.37 µM in assay [2]; 0.42 µM in assay [3]; 0.48 µM in assay [4]; 0.51 µM in assay [5]; 4.8 µM in assay [6]. In addition, the IC50 in assay [7] amounted to 3.38 µM.
For the compound `CC1=C(C)C(=O)O[C@@H]([C@@H](C)C2=C[C@@H]3OC(C)(C)O[C@@]34[C@@H]3C[C@@H](O)[C@@]5(O)CC=CC(=O)[C@]5(C)[C@H]3CC[C@]24C)C1`, the IC50 in assay [1], in assay [2], in assay [3], in assay [4], in assay [5] and in assay [6] was more than 10 µM in each case. Besides, the IC50 in assay [7] came to 55.9 µM.
As to `CC(=O)O[C@H]1[C@@H]2O[C@]2([C@H](C)[C@H]2CC(C)=C(C)C(=O)O2)[C@@]2(C)CC[C@H]3[C@@H](C[C@H]4O[C@]45CC=CC(=O)[C@]35C)[C@@]12O`, the IC50 in assay [1], in assay [2], in assay [3], in assay [4], in assay [5] and in assay [6] was more than 10 µM throughout. In addition, the IC50 in assay [7] came to 2.54 µM.
On to `CC(=O)O[C@H]1C=C([C@H](C)[C@H]2CC(C)=C(C)C(=O)O2)[C@@]2(C)CC[C@H]3[C@@H](C[C@H]4O[C@]45CC=CC(=O)[C@]35C)[C@]12O`, for which the IC50 in assay [1] was 0.66 µM; in assay [2], 3.39 µM; in assay [3] it was 0.66 µM; in assay [4], 0.63 µM; in assay [5], 0.18 µM; in assay [6], 1.08 µM. For the same compound, the 50% inhibitory concentration (IC50) in assay [7] was 3.02 µM.
Turning to `CO[C@H]1CC(=O)[C@]2(C)[C@H]3CC[C@]4(C)C([C@H](C)[C@H]5CC(C)=C(C)C(=O)O5)=C[C@H](OC(C)=O)[C@@]4(O)[C@@H]3C[C@H]3O[C@]32C1`, the IC50 is 2.43 µM in assay [1]; more than 10 µM in assay [2]; 4.7 µM in assay [3]; 2.23 µM in assay [4]; 1.15 µM in assay [5]; 7.5 µM in assay [6]. In assay [7], the IC50 stood at 5.56 µM.
`CC(=O)O[C@H]1[C@@H]2O[C@]2([C@H](C)[C@H]2CC(C)=C(C)C(=O)O2)[C@@]2(C)CC[C@H]3[C@@H](C[C@@H](O)[C@@]4(O)CC=CC(=O)[C@]34C)[C@@]12O`: the IC50 in assay [1], in assay [2], in assay [3], in assay [4], in assay [5] and in assay [6] was more than 10 µM each time. Further, the IC50 in assay [7] was determined as 59.5 µM.

By IC50 is commonly meant the concentration needed to halve the response being measured.

Values taken from ChEMBL document CHEMBL3860025, “Antiproliferative and Anti-inflammatory Withanolides from Physalis angulata” (J Nat Prod, 2016).
